What was measured:
Assay type in all cases: functional
[1] = Induction of oxytocic activity in rat uterus
In short: (§1)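 Purified analogues assayed for oxytocic, avian vasodepressor and rat pressor activity. Potency was measured against the U.S.P. posterior pituitary reference standard using a four-point assay design.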

[2] = system: Gallus gallus; experiment: Induction of vasodepressor activity in conscious chicken; in short: as §1
[3] = species: Rattus norvegicus; experiment: Effect on pressor activity in rat; in short: as §1
[4] = species: Rattus norvegicus; experiment: Effect on rat uterus activity relative to bradykinin
[5] = species: Rattus norvegicus; experiment: Effect on rat blood pressure relative to bradykinin

Row | Compound | Activity [1] [U/mg] | Activity [2] [U/mg] | Activity [3] [U/mg] | Activity [4] [%] | Activity [5] [%]
1 | CC[C@H](C)[C@@H]1NC(=O)[C@H](Cc2ccc(O)cc2)NC(=O)CCSSC[C@@H](C(=O)N2CCC[C@H]2C(=O)N[C@@H](CC(C)C)C(=O)NCC(N)=O)NC(=O)[C@H](CC(N)=O)NC(=O)[C@H](CCC(N)=O)NC1=O | 803 | 975 | 1.44 |  | 
2 | N=C(N)NCCC[C@H](NC(=O)[C@H](Cc1ccccc1)NC(=O)[C@@H]1CCCN1C(=O)[C@H](CO)NC(=O)[C@H](Cc1ccccc1)NC(=O)CNC(=O)[C@@H]1CSCN1C(=O)[C@@H]1CCCN1C(=O)[C@@H](N)CCCNC(=N)N)C(=O)O |  |  |  | 46 | 26
3 | CC[C@H](C)[C@@H]1NC(=O)[C@H](Cc2ccc(O)cc2)NC(=O)CCSSC[C@@H](C(=O)N2CSC[C@H]2C(=O)N[C@@H](CC(C)C)C(=O)NCC(N)=O)NC(=O)[C@H](CC(N)=O)NC(=O)[C@H](CCC(N)=O)NC1=O | 1538 | 2039 | 1.69 |  | 
4 | CC[C@H](C)[C@@H]1NC(=O)[C@H](Cc2ccc(O)cc2)NC(=O)[C@@H](N)CSSC[C@@H](C(=O)N2CSC[C@H]2C(=O)N[C@@H](CC(C)C)C(=O)NCC(N)=O)NC(=O)[C@H](CC(N)=O)NC(=O)[C@H](CCC(N)=O)NC1=O | 1180 | 720 | 3.46 |  | 
5 | CC[C@H](C)[C@@H]1NC(=O)[C@H](Cc2ccc(O)cc2)NC(=O)[C@@H](N)CSSC[C@@H](C(=O)N2CCC[C@H]2C(=O)N[C@@H](CC(C)C)C(=O)NCC(N)=O)NC(=O)[C@H](CC(N)=O)NC(=O)[C@H](CCC(N)=O)NC1=O [OXYTOCIN] | 546 | 507 | 3.1 |  | 

— ChEMBL document CHEMBL3271980, “Synthesis and some pharmacological properties of oxytocin analogues having L-thiazolidine-4-carboxylic acid in position 7” (1976)
